Rows were chosen to be rich in hits. Some 2.3% of all compounds tested hit in one or more screens of this group.
TRPC4 block = TRPC4 (mouse) channel inhibition | HEK293 TRPC4beta/mu-opioid, DAMGO-evoked Fluo4 calcium flux; stronger effect = lower value | hit rate 0.39% among 300,000 | Q9QUQ5 | B-score at 10 µM | AID 2247;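 active means B-score over 3 SD under the library average, no early fluorescence shift, positive overall ratio signal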
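Test system – stable TRPC4beta/mu-opioid receptor HEK293 cells · Probe or stimulus – DAMGO, a submaximal dose followed by a maximal one · Dosing – one concentration per compound · Signal – Fluo4 calcium fluorescence by kinetic imaging, 5 s 1 Hz baseline · Evaluation – per-well B score of integrated baseline-normalized Fluo4 ratio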
TRPC4 potent = allosterically enhances the mouse TRPC4 cation channel | B-score at 10 µM | hit rate 0.42% among 310,000 | HEK293 TRPC4beta/mu-opioid, DAMGO EC20, Fluo-4 Ca2+ flux; stronger effect = higher value | Q9QUQ5;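 active means B-score of calcium response area above 5 SD of library B-scores, with initial fluorescence ratio within 5 SD of library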;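 further: B-score of integrated fluorescence ratio over time as area under calcium response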
TRPC6 inh = mouse TRPC6 channel inhibition; HEK293-TRPC6, membrane potential dye, ACh-evoked depolarization; stronger effect = lower value; B-score at 10 µM; hit rate 1.1% among 310,000;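 active means B-score under library mean minus 3 SD, initial fluorescence not abnormally high, positive integrated signal ratio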;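 further: B-score derived from integrated fluorescence ratio over the kinetic read; more negative B-score means stronger inhibition of depolarization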
TRPC6 act = activates the mouse TRPC6 cation channel. hit rate 0.13% among 310,000. HEK293-TRPC6 membrane potential dye fluorescence; stronger effect = higher value. B-score at 10 µM. Q61143. AID 2550;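 active means B-score of the integrated fluorescence ratio above library mean plus 3 SD, and starting fluorescence ratio within library mean plus 5 SD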;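 further: higher score means more depolarization so channel activation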
TRPC4 act = TRPC4 (mouse) channel activation; Q9QUQ5; HEK293 TRPC4beta/mu-opioid, Fluo4 calcium fluorescence; stronger effect = higher value; B-score at 10 µM; hit rate 0.49% among 310,000; AID 2237;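 active means B-score above 5 SD of library B-scores, and initial fluorescence ratio not above library mean plus 5 SD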;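 further: positive B-score marks a calcium rise read as TRPC4 activation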
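Assay system: HEK293 stable line with TRPC4beta plus mu-opioid receptor; schedule: 45 min room-temperature Fluo4 loading, 110 s read; technique: kinetic Fluo4 calcium fluorescence; evaluation: integrated baseline-normalised fluorescence ratio, converted to per-well B score; controls: buffer (low) and maximal DAMGO (high)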
An asterisk follows results filed as active.

What do the screens show for `CCCc1cc(C(=O)NNC(=S)NC2CCCCC2)cs1`?
TRPC4 block: inactive; TRPC4 potent: inactive; TRPC6 inh: inactive; TRPC6 act: inactive; TRPC4 act: inactive

Results for N=c1c2c(-c3ccccc3)c(-c3ccccc3)n(Cc3ccccc3)c2ncn1CCCn1ccnc1 ?
TRPC4 block: inactive; TRPC4 potent: inactive; TRPC6 inh: -6.6*; TRPC6 act: inactive; TRPC4 act: inactive

How did CC(C)CNS(=O)(=O)c1ccc(OCC(=O)NCC2CCCO2)c(Cl)c1 (configuration not stated) do in these assays?
TRPC4 block: inactive; TRPC4 potent: inactive; TRPC6 inh: inactive; TRPC6 act: inactive; TRPC4 act: inactive

What do the screens show for `O=C(NC(=S)NNC(=O)[C@H]1C[C@@H]1c1ccccc1)c1cccc(F)c1`?
TRPC4 block: inactive; TRPC4 potent: inactive; TRPC6 inh: inactive; TRPC6 act: inactive; TRPC4 act: 211*

Results for Cc1cc(C)n(-c2nc(NCCC(C)C)c3c4c(sc3n2)COC(C)(C)C4)n1 ?
TRPC4 block: inactive; TRPC4 potent: inactive; TRPC6 inh: inactive; TRPC6 act: inactive; TRPC4 act: inactive

What do the screens show for `Cc1cccc(C)c1NC(=O)Cn1c(=O)n(CCCC(=O)NC2CCN(Cc3ccccc3)CC2)c(=O)c2ccccc21`?
TRPC4 block: inactive; TRPC4 potent: inactive; TRPC6 inh: inactive; TRPC6 act: inactive; TRPC4 act: inactive

Results for O=C(Oc1cc(-c2ccccc2)no1)c1ccc(F)cc1 ?
TRPC4 block: inactive; TRPC4 potent: inactive; TRPC6 inh: inactive; TRPC6 act: inactive; TRPC4 act: inactive

What do the screens show for `Fc1ccc(-c2cc(C(F)(F)C(F)F)[nH]n2)cc1`?
TRPC4 block: inactive; TRPC4 potent: inactive; TRPC6 inh: inactive; TRPC6 act: inactive; TRPC4 act: 71*

How did O=Cc1coc2c(ccc3ccccc32)c1=O do in these assays?
TRPC4 block: -5*; TRPC4 potent: inactive; TRPC6 inh: inactive; TRPC6 act: inactive; TRPC4 act: inactive

How did Cc1ccc2nc3c(cc(C(=O)NC4CCCC4)c(=N)n3CCCn3ccnc3)c(=O)n2c1 do in these assays?
TRPC4 block: inactive; TRPC4 potent: inactive; TRPC6 inh: -5.5*; TRPC6 act: inactive; TRPC4 act: inactive

Results for O=C(CNS(=O)(=O)c1ccc2ccccc2c1)NCCc1ccccn1 ?
TRPC4 block: inactive; TRPC4 potent: inactive; TRPC6 inh: inactive; TRPC6 act: inactive; TRPC4 act: 137*

What do the screens show for `CCCCCCC(=O)Nc1c2c(nc3ccccc13)N(C)CC2`?
TRPC4 block: inactive; TRPC4 potent: inactive; TRPC6 inh: inactive; TRPC6 act: inactive; TRPC4 act: inactive

How did CCOC(=O)N1c2ccccc2Sc2ccccc21 do in these assays?
TRPC4 block: inactive; TRPC4 potent: inactive; TRPC6 inh: inactive; TRPC6 act: inactive; TRPC4 act: inactive

How did CC(C)C[C@H](NC(=O)C1CC(=O)N(c2ccc3c(c2)OCCO3)C1)C(=O)N1CCCCC1 (some centres not stated) do in these assays?
TRPC4 block: inactive; TRPC4 potent: inactive; TRPC6 inh: inactive; TRPC6 act: inactive; TRPC4 act: inactive

What do the screens show for `CC1CCCN(S(=O)(=O)c2ccc(NC(=O)C3CCN(C(=O)c4ccco4)CC3)cc2)C1` (configuration not stated)?
TRPC4 block: inactive; TRPC4 potent: inactive; TRPC6 inh: inactive; TRPC6 act: inactive; TRPC4 act: 60*

What do the screens show for `CSc1cccc(NC(=O)N2CCN(C)CC2)c1`?
TRPC4 block: inactive; TRPC4 potent: 28*; TRPC6 inh: inactive; TRPC6 act: inactive; TRPC4 act: inactive

What do the screens show for `COc1ccc(OCC(=O)N2c3ccc(C)cc3C3CN(C)CCC32)cc1` (configuration not stated)?
TRPC4 block: inactive; TRPC4 potent: inactive; TRPC6 inh: inactive; TRPC6 act: inactive; TRPC4 act: inactive

How did Cc1ccc(Cn2c(=N)c(C(=O)NCC3CCCO3)cc3c(=O)n4ccccc4nc32)cc1 (configuration not stated) do in these assays?
TRPC4 block: inactive; TRPC4 potent: 47*; TRPC6 inh: inactive; TRPC6 act: inactive; TRPC4 act: inactive

How did COc1ccc(CCNC(=O)c2cc3c(=O)n4ccccc4nc3n(C3CCCCC3)c2=N)cc1OC do in these assays?
TRPC4 block: inactive; TRPC4 potent: inactive; TRPC6 inh: inactive; TRPC6 act: inactive; TRPC4 act: inactive

What do the screens show for `CN1CCN(CC#CCn2c3ccccc3c3ccccc32)CC1`?
TRPC4 block: inactive; TRPC4 potent: 16*; TRPC6 inh: inactive; TRPC6 act: inactive; TRPC4 act: inactive

How did O=c1oc2ccc3ccccc3c2cc1-c1nnc(-c2ccccc2)o1 do in these assays?
TRPC4 block: -6*; TRPC4 potent: inactive; TRPC6 inh: inactive; TRPC6 act: inactive; TRPC4 act: inactive

Results for C=CCn1c(CCNC(=O)c2ccco2)nc2ccccc21 ?
TRPC4 block: inactive; TRPC4 potent: inactive; TRPC6 inh: inactive; TRPC6 act: inactive; TRPC4 act: 168*

What do the screens show for `CC12CCC(=O)N1C(C(=O)NCCc1ccc(S(N)(=O)=O)cc1)CS2` (configuration not stated)?
TRPC4 block: inactive; TRPC4 potent: inactive; TRPC6 inh: inactive; TRPC6 act: inactive; TRPC4 act: inactive

Results for O=C(COc1ccccc1C(=O)NCc1ccccn1)Nc1ccc(Br)cc1 ?
TRPC4 block: inactive; TRPC4 potent: inactive; TRPC6 inh: inactive; TRPC6 act: inactive; TRPC4 act: inactive

How did CC(C)c1cc(C(=O)NCCc2ccccc2)no1 do in these assays?
TRPC4 block: inactive; TRPC4 potent: inactive; TRPC6 inh: inactive; TRPC6 act: inactive; TRPC4 act: inactive

What do the screens show for `CCCN(CCC)CCCNS(=O)(=O)c1cc(Br)cc2c1N(C(C)=O)CC2`?
TRPC4 block: inactive; TRPC4 potent: inactive; TRPC6 inh: inactive; TRPC6 act: inactive; TRPC4 act: 62*

How did COc1cc(S(=O)(=O)N(C)C)ccc1F do in these assays?
TRPC4 block: inactive; TRPC4 potent: inactive; TRPC6 inh: inactive; TRPC6 act: inactive; TRPC4 act: inactive

What do the screens show for `COc1ccc(NC(=O)C2CCN(C(=O)[C@@H]3Cc4ccccc4CN3C(=O)OC(C)(C)C)CC2)cc1`?
TRPC4 block: inactive; TRPC4 potent: inactive; TRPC6 inh: inactive; TRPC6 act: inactive; TRPC4 act: inactive

How did O=C(Nc1cc(S(=O)(=O)N2CCOCC2)ccc1N1CCOCC1)c1cnccn1 do in these assays?
TRPC4 block: inactive; TRPC4 potent: inactive; TRPC6 inh: inactive; TRPC6 act: inactive; TRPC4 act: inactive

Results for Cc1ccc(-c2cc(C(=O)Nc3nccs3)c3ccccc3n2)c(C)c1 ?
TRPC4 block: inactive; TRPC4 potent: inactive; TRPC6 inh: inactive; TRPC6 act: inactive; TRPC4 act: inactive
